According to ChEMBL document CHEMBL1145462, “In vivo pharmacodynamic activity of the glycopeptide dalbavancin” (Antimicrob Agents Chemother, 2007):
In brackets after ≈: the same amount, converted by molar mass.

Columns and labels:
Staphylococcus aureus [1] = test: Bactericidal activity against […] Staphylococcus aureus ATCC 29213 infected neutropenic Swiss ICR mouse thigh infection model assessed as drug level causing 1-log reduction of bacterial count at 10 mg/kg, ip dosed every 72 hrs; format: functional; conditions: route intraperitoneal
Method in brief: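 Neutropenic thigh-infected mice were treated ip starting 2 h post-infection for 144 h, with doses given q24h or q72h. Thigh CFU were fitted to a sigmoid Hill Emax model by nonlinear least squares. The dose giving a 1-log10 reduction versus start-of-therapy counts was derived from the fit, together with the free-drug 24-h AUC/MIC.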

Streptococcus pneumoniae [2] = test: AUC/MIC ratio of Streptococcus pneumoniae 1325 infected neutropenic mouse thigh infection model at 1.46 mg/kg, ip administered every 24 hrs by static effect experiment; format: functional; conditions: route intraperitoneal
Staphylococcus aureus [3] = test: AUC/MIC ratio of Staphylococcus aureus 33591 infected neutropenic mouse thigh infection model at 22.3 mg/kg, ip administered every 24 hrs by static effect experiment; format: functional; conditions: route intraperitoneal
Staphylococcus aureus [4] = test: AUC/MIC ratio of methicillin-resistant Staphylococcus aureus infected neutropenic mouse thigh infection model at 37.7 mg/kg, ip administered every 24 hrs by static effect experiment; format: functional; conditions: route intraperitoneal
Staphylococcus aureus [5] = test: AUC/MIC ratio of Staphylococcus aureus Smith infected neutropenic mouse thigh infection model at 33.5 mg/kg, ip administered every 24 hrs by static effect experiment; format: functional; conditions: route intraperitoneal
Staphylococcus aureus [6] = test: AUC/MBC ratio of Staphylococcus aureus Smith infected neutropenic mouse thigh infection model at 33.5 mg/kg, ip administered every 24 hrs by static effect experiment; format: functional; conditions: route intraperitoneal
Staphylococcus aureus [7] = test: AUC/MBC ratio of Staphylococcus aureus 307109 infected neutropenic mouse thigh infection model at 31 mg/kg, ip administered every 72 hrs by static effect experiment; format: functional; conditions: route intraperitoneal
Staphylococcus aureus [8] = test: AUC/MIC ratio of Staphylococcus aureus 33591 infected neutropenic mouse thigh infection model at 27.7 mg/kg, ip administered every 24 hrs by 1-log killing experiment; format: functional; conditions: route intraperitoneal
Staphylococcus aureus [9] = test: AUC/MIC ratio of Staphylococcus aureus Smith infected neutropenic mouse thigh infection model at 50.7 mg/kg, ip administered every 24 hrs by 1-log killing experiment; format: functional; conditions: route intraperitoneal
Staphylococcus aureus [10] = test: AUC/MBC ratio of Staphylococcus aureus 33591 infected neutropenic mouse thigh infection model at 27.7 mg/kg, ip administered every 24 hrs by 1-log killing experiment; format: functional; conditions: route intraperitoneal
Streptococcus pneumoniae [11] = test: AUC/MIC ratio of Streptococcus pneumoniae ATCC 10813 infected neutropenic mouse thigh infection model at 0.77 mg/kg, ip administered every 72 hrs by 1-log killing experiment; format: functional; conditions: route intraperitoneal
Staphylococcus aureus [12] = test: AUC/MIC ratio of Staphylococcus aureus 307109 infected neutropenic mouse thigh infection model at 34 mg/kg, ip administered every 72 hrs by 1-log killing experiment; format: functional; conditions: route intraperitoneal
Streptococcus pneumoniae [13] = test: AUC/MIC ratio of Streptococcus pneumoniae 1325 infected neutropenic mouse thigh infection model at 1.73 mg/kg, ip administered every 24 hrs by 2-log killing experiment; format: functional; conditions: route intraperitoneal
Staphylococcus aureus [14] = test: AUC/MIC ratio of Staphylococcus aureus ATCC 25923 infected neutropenic mouse thigh infection model at 60 mg/kg, ip administered every 24 hrs by 2-log killing experiment; format: functional; conditions: route intraperitoneal
Staphylococcus aureus [15] = test: AUC/MIC ratio of Staphylococcus aureus Smith infected neutropenic mouse thigh infection model at 73.5 mg/kg, ip administered every 24 hrs by 2-log killing experiment; format: functional; conditions: route intraperitoneal
Streptococcus pneumoniae [16] = test: AUC/MIC ratio of Streptococcus pneumoniae 1293 infected neutropenic mouse thigh infection model at 1.68 mg/kg, ip administered every 72 hrs by 2-log killing experiment; format: functional; conditions: route intraperitoneal
Staphylococcus aureus [17] = test: AUC/MBC ratio of Staphylococcus aureus 307109 infected neutropenic mouse thigh infection model at 37 mg/kg, ip administered every 72 hrs by 2-log killing experiment; format: functional; conditions: route intraperitoneal
Serum = test: Protein binding in Staphylococcus aureus infected neutropenic mouse serum; format: ADME, organism-based; conditions: in vivo
Method in brief: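 MICs for S. aureus ATCC 25923 and an MRSA strain were compared in broth, heat-treated (100°C, 30 min) 95% mouse serum and 95% serum ultrafiltrate, using arithmetic dilutions of 0.02 mg/liter per tube. Bound fraction = (MIC in serum − MIC in ultrafiltrate)/MIC in serum.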

Streptococcus pneumoniae [18] = test: Bactericidal activity against penicillin-susceptible Streptococcus pneumoniae ATCC 10813 infected neutropenic Swiss ICR mouse thigh infection model assessed as drug level causing 1-log reduction of bacterial count at 0.71 mg/kg, ip dosed every 72 hrs; format: functional; conditions: route intraperitoneal
Method in brief: (§1)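 Neutropenic mice (cyclophosphamide ip 150 mg/kg day −4, 100 mg/kg day −1, then every 48 h) received 0.1 ml log-phase inoculum per thigh under halothane. Intraperitoneal dalbavancin started 2 h later and was given for 6 days at q12h, q24h, q36h or q72h, two mice per regimen. Thigh CFU were counted at 144 h. Endpoint doses relative to start-of-therapy counts came from Hill-model nonlinear regression and are expressed per 24 h.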

Streptococcus pneumoniae [19] = test: Bactericidal activity in Streptococcus pneumoniae ATCC 10813 infected non-neutropenic mouse thigh infection model assessed as drug level causing 1-log reduction of bacterial count at 2.03 mg/kg/6days; format: functional
Streptococcus pneumoniae [20] = test: Bactericidal activity in Streptococcus pneumoniae ATCC 10813 infected neutropenic mouse thigh infection model assessed as drug level causing 1-log reduction of bacterial count at 4.13 mg/kg/6days; format: functional
Staphylococcus aureus [21] = test: Antibacterial activity against Staphylococcus aureus 31005 by microdilution method; format: functional
Method in brief: (§2)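 MIC and MBC were determined by CLSI broth microdilution, in duplicate on at least two occasions. Staphylococci were grown in Mueller-Hinton broth and agar; pneumococci were plated on sheep blood agar.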

Staphylococcus aureus [22] = test: Antibacterial activity against Staphylococcus aureus 307109 by microdilution method; format: functional; method in brief: as §2
[23] = AUC in bacterial pathogen-infected neutropenic Swiss ICR mouse thigh infection model at 20 mg/kg, ip; format: ADME, organism-based; set-up: dose 20 mg/kg, route intraperitoneal; conditions: in vivo
Method in brief: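 Thigh-infected neutropenic mice received single intraperitoneal doses (2.5, 5, 10, 20, 40, 80 mg/kg; 0.2 ml/dose). Blood was drawn by retroorbital aspiration from groups of three mice at 0.5, 1, 2, 4, 6, 24, 48, 72 and 96 h. Plasma levels were measured by microbiologic assay with Bacillus subtilis (detection limit 0.10 mg/liter). Noncompartmental analysis was used: half-life by linear least-squares regression, AUC by trapezoidal rule.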

Staphylococcus aureus [24] = test: Bactericidal activity in ip dosed […] Staphylococcus aureus ATCC 29213 infected neutropenic mouse thigh infection model assessed as reduction of colony count after 96 hrs by time kill study; format: functional, Thigh muscle
Method in brief: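 Neutropenic mice (cyclophosphamide ip 150 mg/kg day −4, 100 mg/kg day −1, then every 48 h) infected in thigh with 0.1 ml log-phase inoculum (10^6.6–10^7.6 CFU/ml) under halothane. Single ip doses of 5, 10, 20, 40, or 80 mg/kg were given 2 h later. Two mice sampled at 0.5–96 h. Thighs processed for CFU, reported as mean ± SD log10 CFU/thigh.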

Streptococcus pneumoniae [25] = test: Bactericidal activity against penicillin-susceptible Streptococcus pneumoniae ATCC 10813 infected neutropenic Swiss ICR mouse thigh infection model assessed as drug level causing 1-log reduction of bacterial count at 2.3 mg/kg, ip dosed every 12 hrs; format: functional; conditions: route intraperitoneal; method in brief: as §1

## CN[C@H]1C(=O)N[C@@H]2Cc3ccc(cc3)Oc3cc4cc(c3O[C@@H]3O[C@H](C(=O)O)[C@@H](O)[C@H](O)[C@H]3NC(=O)CCCCCCCCC(C)C)Oc3ccc(cc3Cl)[C@@H](O)[C@@H]3NC(=O)[C@H](NC(=O)[C@@H]4NC(=O)[C@@H](NC2=O)c2cc(cc(O)c2Cl)Oc2cc1ccc2O)c1ccc(O)c(c1)-c1c(O[C@H]2O[C@H](CO)[C@@H](O)[C@H](O)[C@@H]2O)cc(O)cc1[C@@H](C(=O)NCCCN(C)C)NC3=O [DALBAVANCIN]
Staphylococcus aureus [1]
  Activity: 31
Streptococcus pneumoniae [2]
  RatioAUC/MIC: 29
Staphylococcus aureus [3]
  RatioAUC/MIC: 96.2
Staphylococcus aureus [4]
  RatioAUC/MIC: 374
Staphylococcus aureus [5]
  RatioAUC/MIC: 156
Staphylococcus aureus [6]
  Ratio: 75
Staphylococcus aureus [7]
  Ratio: 11.3
Staphylococcus aureus [8]
  RatioAUC/MIC: 121
Staphylococcus aureus [9]
  RatioAUC/MIC: 248
Staphylococcus aureus [10]
  Ratio: 58.3
Streptococcus pneumoniae [11]
  RatioAUC/MIC: 1.6
Staphylococcus aureus [12]
  RatioAUC/MIC: 108
Streptococcus pneumoniae [13]
  RatioAUC/MIC: 34.5
Staphylococcus aureus [14]
  RatioAUC/MIC: 289
Staphylococcus aureus [15]
  RatioAUC/MIC: 361
Streptococcus pneumoniae [16]
  RatioAUC/MIC: 23.8
Staphylococcus aureus [17]
  Ratio: 14.6
Serum
  Activity: 98.4%
Streptococcus pneumoniae [18]
  Activity: 0.77
Streptococcus pneumoniae [19]
  Activity: 2.35
Streptococcus pneumoniae [20]
  Activity: 4.38
Staphylococcus aureus [21]
  MBC: 0.12 µg/mL (≈ 0.0661 µM)
  MIC: 0.06 µg/mL (≈ 0.033 µM)
Staphylococcus aureus [22]
  MBC: 0.12 µg/mL (≈ 0.0661 µM)
  MIC: 0.06 µg/mL (≈ 0.033 µM)
[23]
  AUC: 2260 µg·h/mL
Staphylococcus aureus [24]
  Activity: 4
Streptococcus pneumoniae [25]
  Activity: 2.8
